Compound activity: PubChem, several laboratories
Cardio protect: cardioprotection against H2O2-induced cell death, primary screen, uHTS, H9c2 cells, ATPLite luminescence. H9c2 cardiomyocytes, H2O2 injury protection, 2 h. protection from H2O2 cell death, % at 20 µM. 360,000 tested, 0.63% active;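 active means compounds giving at least 50% protection of heart cells from peroxide-induced death in the single-dose screen, raw or plate-pattern-corrected value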;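 further: 0% = DMSO wells with peroxide and 100% = DMSO wells without peroxide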
DDE Tn6 FP inh: inhibitors of Tn6 peptide binding to fibrin DD(E), primary screen, biochemical, fluorescence polarization, human fibrin, Tn6 probe; Fibrinogen beta chain (Homo sapiens), P02675; Fibrin DD(E) TRITC-Tn6 fluorescence polarization displacement; inhibition, % at 8.3 µM; 370,000 tested, 0.21% active;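 active means inhibition above a per-campaign cutoff: mean of compounds within control limits plus 3 SD, cut at about 15% in these data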;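 further: 0% = median of all compound wells on the plate and 100% = blocking peptide control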
DAGLB inh: DAGLB lipase inhibitors, primary screen, biochemical, fluorescence, HTS; AID 504411, 2011; HEK293T DAGLB membrane lysate, EnzChek fluorogenic substrate; 340,000 tested, 0.059% active; inhibition, % at 5.17 µM; in the data active means inhibition above about 34%;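 further: 0% = enzyme with vehicle and 100% = wells lacking enzyme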
Target sequence (Q8NCG7 whole entry, looked up): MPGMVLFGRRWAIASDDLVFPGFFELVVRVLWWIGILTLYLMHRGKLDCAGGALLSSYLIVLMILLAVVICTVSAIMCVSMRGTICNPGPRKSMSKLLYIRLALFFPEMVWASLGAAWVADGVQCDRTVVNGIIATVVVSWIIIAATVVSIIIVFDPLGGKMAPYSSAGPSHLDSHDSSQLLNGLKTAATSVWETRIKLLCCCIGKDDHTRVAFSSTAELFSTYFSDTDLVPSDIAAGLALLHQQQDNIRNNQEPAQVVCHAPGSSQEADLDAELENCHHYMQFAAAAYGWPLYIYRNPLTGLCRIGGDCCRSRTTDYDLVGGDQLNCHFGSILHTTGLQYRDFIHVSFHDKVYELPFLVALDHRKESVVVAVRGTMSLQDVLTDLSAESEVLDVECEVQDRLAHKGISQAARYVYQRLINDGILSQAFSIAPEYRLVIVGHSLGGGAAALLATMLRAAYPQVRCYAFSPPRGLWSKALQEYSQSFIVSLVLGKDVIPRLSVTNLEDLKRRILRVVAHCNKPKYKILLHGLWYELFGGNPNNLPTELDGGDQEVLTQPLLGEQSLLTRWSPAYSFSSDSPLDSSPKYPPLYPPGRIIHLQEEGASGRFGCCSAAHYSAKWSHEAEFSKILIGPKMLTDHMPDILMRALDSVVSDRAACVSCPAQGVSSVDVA
TAG inh: inhibitors of triacylglycerol accumulation, primary screen, cell-based, uHTS, fluorescence, H9c2. H9c2 cells, Nile Red lipid (TAG) fluorescence; cells loaded with 200 µM oleic acid. inhibition, % at 12.5 µM. 230,000 tested, 0.66% active. AID 651582, 2012;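 active means pattern-corrected inhibition of lipid staining of at least 50% with the nuclear-stain viability signal not falling by more than 50%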;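 further: 0% = DMSO wells and 100% = triacsin C control wells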
DDE Tn7 FP inh: inhibitors of Tn7 peptide binding to fibrin DD(E), primary screen, biochemical, fluorescence polarization, human fibrin, Tn7 probe | FP displacement of FITC-Tn7 peptide from fibrin DD(E); 0% = median of compound wells per plate | inhibition, % at 8.3 µM | 370,000 tested, 0.13% active | AID 720508, 2013;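 active means inhibition above the mean of compounds falling within the control limits plus 3 SD of them, cut at about 14% in these data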;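 further: 0% = plate median of compound wells and 100% = 10 µM Aha-Tn7 peptide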
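Also added: labelled Tn7 tracer, 0.1 µM; Assay system: human fibrin DD(E) protein; Amount: 2 µM fibrin DD(E); Schedule: 10 min compound pre-incubation, 3 h probe incubation at room temperature; Repeats: one replicate per compound; Read-out basis: percent inhibition; Measured by: fluorescence polarization of the labelled Tn7 tracer.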
MT1-MMP act inh: blockers of MT1-MMP proenzyme processing, primary screen, HT1080 RFP-PRO-GFP cells, GFP/RFP fluorescence | GFP/RFP ratio fluorescence, overnight; percent of plate control window, DMSO zero | AID 651647, 2012 | 360,000 tested, 0.061% active | GFP/RFP ratio change, % at 20 µM;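 active means GFP/RFP ratio change of at least 30% with cell ATP level not reduced by more than half and red fluorescence within 50% of control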
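Test system: HT1080 RFP-PRO-GFP cells; Benchmarks: DMSO and RFP-L50D-GFP cell wells; Timing: cells overnight before dosing, compound overnight, 37 °C, 5% CO2; Compound: one 20 µM compound dose with 1% DMSO; Read-out: GFP/RFP fluorescence ratio.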
Active calls of the source: *; / = no result given. An excerpt weighted towards active compounds, which were near 1.4% of everything screened.

SMILES	Cardio protect	DDE Tn6 FP inh	DAGLB inh	TAG inh	DDE Tn7 FP inh	MT1-MMP act inh
C=CC[C@]1(O)C(=O)N(c2ccccc2)c2ccccc21	/	0	/	/	2	/
CCOC(=O)C1(C)CCN1C(=O)c1ccc2c(c1)CCO2 (centres undefined)	-6	-3	/	-12	-11	1
CN(Cc1ccc(Cl)cc1)C(=O)c1[nH]c(C(F)(F)F)nc1-c1ccccc1	-3	-2	/	/	-3	2
Cc1cccc(/C=N/NC(=O)c2c(-c3ccccc3)noc2C)c1O	54*	-3	7	14	-3	-22
COc1c(/C=C2\SC(=Nc3ccccc3Cl)NC2=O)cccc1[N+](=O)[O-]	1	-8	11	8	10	10
Oc1ccc(/C=N/Nc2nc(N3CCCC3)nc(N3CCCC3)n2)cc1O	76*	-2	2	11	-1	1
Cc1ccc(CN2C(=O)[C@@H]3Cc4c([nH]c5ccccc45)C(C)(C)N3C2=O)cc1	13	-7	-10	14	5	5
O=C(CSc1nc2ccccc2s1)N/N=C/c1cc([N+](=O)[O-])ccc1O	53*	2	6	4	2	4
COCCOC(=O)c1[nH]c2c(c1C)C(=O)CC(c1ccc(F)cc1)C2 (centres undefined)	-29	2	-1	8	-1	-6
COc1ccc(NC(=O)COc2cccc3c2CCNC3=O)cc1	68*	-9	0	-3	-7	1
Cc1cc([N+](=O)[O-])ccc1-c1ccc(C2Nc3ccccc3C(=O)N2O)o1 (centres undefined)	63*	0	4	/	1	2
COc1ccc(CCNC(=O)c2cc(C(=O)c3cc(C)ccc3O)cn(CCc3ccc(OC)cc3)c2=O)cc1	65*	-2	-2	/	1	-4
COc1c(F)c(F)c(C(=O)Nc2ccc(-c3nc4ccccc4[nH]3)cc2)c(F)c1F	2	0	-2	4	-2	1
Nc1ccc2nc(-c3cccs3)[nH]c2c1	66*	0	1	/	5	11
C1CCCCCC2(CCCCC1)OCC(CN1CCOCC1)O2 (centres undefined)	-9	4	-8	/	1	-1
O=C1NC(=O)C2(N1)C(=O)c1cccc3cccc2c13 (centres undefined)	3	39*	-20	-1	4	-83
Cc1cccc(OCC(=O)NCC(=O)N/N=C/c2cc(Br)cc(Br)c2O)c1	59*	-3	14	/	3	-3
CO/N=C/C(=N\Nc1ccc(C)cc1)C(=O)c1ccc(OC)cc1	-2	6	-1	60*	1	-8
O=C(OCC(=O)N1CCc2ccccc21)c1n[nH]c(=O)c2ccccc12	73*	6	1	-4	-3	-1
COc1cc2ccccc2cc1C(=O)O	10	-11	2	-3	4	2
C=CCNC(=O)CN(C(=O)Cc1ccc(Cl)cc1)c1cccc(Br)c1	/	11	/	/	-6	/
Cc1ccc(Cn2c(C)c3cnn(CC(=O)NC4CCCC4)c(=O)c3c2C)cc1	-1	-3	2	-1	-5	-3
CC(C)=CCC/C(C)=C/CNC(=O)C[C@H]1C[C@H](C(=O)N2CCOCC2)[C@@]2(CCC3CCCC3)c3[nH]c4cc(-c5ccco5)ccc4c3CCN2C1=O	-26	1	5	62*	-2	-11
CNC(=O)c1cccc(NC(=O)c2cc(-c3ccccc3)nc3c2cnn3C(C)C)c1	59*	-22	0	23	-3	10
CC1Nc2ncnc(N3CCN(c4ccccc4)CC3)c2N(Cc2ccc(Br)cc2)C1=O (centres undefined)	62*	-3	5	-10	5	-5
SMILES	Cardio protect	DDE Tn6 FP inh	DAGLB inh	TAG inh	DDE Tn7 FP inh	MT1-MMP act inh
O=c1cc(-c2cccnc2)oc2c1ccc1ccccc12	76*	0	/	2	1	-8
C(=Nc1ccc(Nc2ccccc2)cc1)c1ccc2ccccc2c1	-5	/	14	34	/	44*
COC(=O)[C@H](C(C)C)N(CCCc1cn(CC2CCCCC2)nn1)S(=O)(=O)c1ccc(F)cc1Br	/	4	/	/	-3	/
Cc1cc(Nc2ccccc2C(=O)O)nc2nc3ccccc3c(=O)n12	81*	1	0	/	2	4
O=C(NO)c1ccc(C(=O)N(C2CCCCC2)C2CCCCC2)cc1	81*	-6	2	-19	3	-1
Brc1cc2c(cc1/C=N/Nc1nc(N3CCCC3)nc(N3CCOCC3)n1)OCO2	63*	2	0	14	2	4
O=c1cc(CN2CCN(S(=O)(=O)c3cccc(Cl)c3)CC2)c2ccc(O)cc2o1	54*	-13	3	17	-4	-17
CCOC(=O)C1(Cc2ccccc2)CCN(Cc2cccc(C#N)c2)CC1	/	7	/	/	-5	/
CCn1c(=O)cc(OCC(=O)Nc2ccccc2C#N)c2ccccc21	60*	2	1	13	-4	3
COC(=O)[C@]12C[C@H](CC(=O)NCc3cccc4ccccc34)C(=O)N(Cc3ccc(Cl)cc3Cl)C1=C[C@H](COCc1ccccc1)O[C@@H]2C	/	1	/	/	8	/
COc1cccc(C(=O)NCCN2C(=O)C3C4C=CC(C4)C3C2=O)c1 (centres undefined)	/	2	/	/	4	/
Cn1cc(C(=O)c2ccc(Cl)cc2Cl)cc1C(=O)N/N=C(\N)COc1ccc(Cl)cc1Cl	86*	-8	-8	/	-3	-16
COC(=O)c1cc(OC)c(OC)cc1NC(=O)Nc1ccc(OC)cc1	6	-4	0	-4	-2	-2
Cc1ccc(-c2nnc3n2N=C(c2ccc4ccccc4c2)CS3)cc1	/	-1	/	/	6	/
O=c1cc(-c2ccccc2)cc(-c2ccccc2)n1O	63*	-1	-2	16	5	4
COC(=O)c1ccc2nc(-c3ccc(C)cc3)c(CC(C)(C)C)n2c1	/	-2	/	/	-6	/
Cc1ccc(C)c(NC(=O)C(Sc2nc3ccccc3c(=O)n2CC(C)C)c2ccccc2)c1 (centres undefined)	80*	1	-4	/	3	2
Cc1ccc(S(=O)(=O)N2CCN(C(=O)CCc3nc4ccccc4c(=O)[nH]3)CC2)c(C)c1	72*	-1	2	-1	-5	-6
